Source: ChEMBL document CHEMBL1141860, “Synthesis and monoamine transporter affinity of 3-aryl substituted trop-2-enes” (Bioorg Med Chem Lett, 2005)

Assays:
[1] = target: Monoamine transporters; serotonin & dopamine (Homo sapiens) (UniProt P31645+Q01959); assay: Selectivity for human DAT over human SERT; type: protein assay
[2] = target: Sodium-dependent dopamine transporter (Homo sapiens, UniProt Q01959); assay: Displacement of [3H]WIN-35428 from human DAT
[3] = target: Serotonin and norepinephrine transporters (SERT/NET) (Homo sapiens) (UniProt P31645+P23975); assay: Selectivity for human SERT over human NET; type: protein assay
Sequence of Serotonin and norepinephrine transporters (SERT/NET) (Homo sapiens) (P23975 whole entry, looked up): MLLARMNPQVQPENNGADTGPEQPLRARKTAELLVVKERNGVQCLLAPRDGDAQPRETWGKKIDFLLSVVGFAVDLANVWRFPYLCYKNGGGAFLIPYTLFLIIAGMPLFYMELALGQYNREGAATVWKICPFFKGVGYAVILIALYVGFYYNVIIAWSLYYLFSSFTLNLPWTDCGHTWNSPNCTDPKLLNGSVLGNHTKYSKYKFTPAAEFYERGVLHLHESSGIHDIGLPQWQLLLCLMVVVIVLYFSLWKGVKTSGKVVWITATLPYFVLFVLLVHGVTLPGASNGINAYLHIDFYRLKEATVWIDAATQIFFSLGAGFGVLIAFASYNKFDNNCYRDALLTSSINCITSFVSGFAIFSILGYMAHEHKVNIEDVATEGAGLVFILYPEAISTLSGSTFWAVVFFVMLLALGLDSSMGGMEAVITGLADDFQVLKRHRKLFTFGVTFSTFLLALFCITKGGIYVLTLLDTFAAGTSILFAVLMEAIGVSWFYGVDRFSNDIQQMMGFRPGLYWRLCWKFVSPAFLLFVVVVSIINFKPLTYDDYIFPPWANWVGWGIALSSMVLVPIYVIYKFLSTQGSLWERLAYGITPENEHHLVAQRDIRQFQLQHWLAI
Sequence of Serotonin and norepinephrine transporters (SERT/NET) (Homo sapiens) (P31645 whole entry, looked up): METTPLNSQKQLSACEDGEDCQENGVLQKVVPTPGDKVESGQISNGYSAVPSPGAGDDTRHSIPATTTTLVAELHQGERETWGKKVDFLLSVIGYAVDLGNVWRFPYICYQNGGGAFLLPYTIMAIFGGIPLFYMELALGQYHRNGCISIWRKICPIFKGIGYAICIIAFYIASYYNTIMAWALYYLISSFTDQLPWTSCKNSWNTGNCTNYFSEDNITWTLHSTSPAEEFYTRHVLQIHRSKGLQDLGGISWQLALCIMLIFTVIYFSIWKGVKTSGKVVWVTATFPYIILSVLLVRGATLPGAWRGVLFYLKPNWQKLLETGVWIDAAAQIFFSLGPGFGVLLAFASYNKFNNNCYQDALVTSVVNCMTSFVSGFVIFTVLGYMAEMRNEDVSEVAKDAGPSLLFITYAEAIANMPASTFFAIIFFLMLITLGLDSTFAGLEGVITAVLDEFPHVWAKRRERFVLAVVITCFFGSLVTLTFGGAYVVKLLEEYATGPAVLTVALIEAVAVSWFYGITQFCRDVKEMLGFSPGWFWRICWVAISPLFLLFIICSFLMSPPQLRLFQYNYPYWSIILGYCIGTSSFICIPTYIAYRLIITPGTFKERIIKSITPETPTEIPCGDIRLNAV

[4] = target: Sodium-dependent noradrenaline transporter (Homo sapiens, UniProt P23975); assay: Displacement of [3H]nisoxetine from human NET
Sequence of Sodium-dependent noradrenaline transporter (P23975 whole entry): as the sequence (P23975 whole entry, looked up) above
Outline: (§1)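 Competitive radioligand binding at human transporters. The tritiated standard ligand matched each transporter: WIN-35,428 for DAT, citalopram for SERT, and nisoxetine for NET.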

[5] = target: Monoamine transporters; Norepinephrine & dopamine (Homo sapiens) (UniProt Q01959+P23975); assay: Selectivity for human DAT over human NET; type: protein assay
Sequence of Monoamine transporters; Norepinephrine & dopamine (Homo sapiens) (P23975 whole entry, looked up): as above
Sequence of Monoamine transporters; Norepinephrine & dopamine (Homo sapiens) (Q01959 whole entry, looked up): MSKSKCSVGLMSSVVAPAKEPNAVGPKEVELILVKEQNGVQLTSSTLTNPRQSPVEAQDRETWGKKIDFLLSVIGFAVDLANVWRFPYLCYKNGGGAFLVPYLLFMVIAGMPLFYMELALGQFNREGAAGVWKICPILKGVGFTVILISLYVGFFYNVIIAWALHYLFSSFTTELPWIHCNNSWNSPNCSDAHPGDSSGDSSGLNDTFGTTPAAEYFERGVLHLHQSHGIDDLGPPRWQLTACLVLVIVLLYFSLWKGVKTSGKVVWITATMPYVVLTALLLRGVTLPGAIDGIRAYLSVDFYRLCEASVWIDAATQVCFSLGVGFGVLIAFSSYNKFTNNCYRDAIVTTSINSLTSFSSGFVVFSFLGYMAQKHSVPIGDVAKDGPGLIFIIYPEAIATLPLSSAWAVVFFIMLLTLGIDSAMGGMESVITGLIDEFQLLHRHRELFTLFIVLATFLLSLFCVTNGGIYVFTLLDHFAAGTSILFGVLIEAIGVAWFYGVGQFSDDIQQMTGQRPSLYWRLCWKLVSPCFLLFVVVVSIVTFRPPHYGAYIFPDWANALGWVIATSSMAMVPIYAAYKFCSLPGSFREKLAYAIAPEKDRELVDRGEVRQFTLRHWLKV

[6] = target: Sodium-dependent serotonin transporter (Homo sapiens, UniProt P31645); assay: Displacement of [3H]Citalopram from human SERT; outline: as §1
Sequence of Sodium-dependent serotonin transporter (P31645 whole entry): as the sequence (P31645 whole entry, looked up) above

Sequence of Monoamine transporters; serotonin & dopamine (Homo sapiens) (P31645 whole entry, looked up): as above
Sequence of Monoamine transporters; serotonin & dopamine (Homo sapiens) (Q01959 whole entry, looked up): as the sequence (Q01959 whole entry, looked up) above
Sequence of Sodium-dependent dopamine transporter (Q01959 whole entry): as the sequence (Q01959 whole entry, looked up) above

SMILES | Ratio IC50 [1] | IC50 [2] [µM] | Ratio IC50 [3] | IC50 [4] [µM] | Ratio IC50 [5] | IC50 [6] [µM]
C[N+]1(CCl)C2C=C(c3ccccc3-c3ccccc3)CC1CC2 (centres undefined) | 4.2 | 67 | 8 | 2.02 | 33.2 | 16.1
CN1C2CCC1CC(O)(c1ccccc1-c1ccccc1)C2 (centres undefined) | 1.58 | 3.98 | 0.038 | 66.3 | 0.06 | 2.52
CN1C2CCC1CC(O)(C1c3ccccc3-c3ccc(Br)cc31)C2 (centres undefined) | 6.5 | 16.8 | 0.041 | 62.6 | 0.27 | 2.57
CN1C2C=C(c3cccc(-c4ccccc4)c3)CC1CC2 (centres undefined) | 10.8 | 7.22 | 0.029 | 23 | 0.314 | 0.67
CN1C2CCC1CC(O)(C1c3ccccc3-c3ccccc31)C2 (centres undefined) | 0.015 | 0.543 | 0.22 | 158 | 0.0034 | 35.4
CN1C2C=C(c3c[nH]c4ccccc34)CC1CC2 (centres undefined) | 8.3 | 0.603 | 0.018 | 3.96 | 0.15 | 0.0726
CN1C2C=C(C3c4ccccc4-c4ccccc43)CC1CC2 (centres undefined) | 13.6 | 9.35 | 0.0083 | 82.7 | 0.113 | 0.69
CN1C2C=C(c3ccc4c(c3)Cc3ccccc3-4)CC1CC2 (centres undefined) | 52.2 | 0.757 | 0.0043 | 3.36 | 0.23 | 0.0145
CN1C2CCC1CC(O)(c1cccc(-c3ccccc3)c1)C2 (centres undefined) | 5.81 | 21.9 | 0.091 | 41.5 | 0.53 | 3.77
CN1C2C=C(c3ccccc3-c3ccccc3)CC1CC2 (centres undefined) | 5.4 | – | 0.27 | 6.43 | 1.44 | 1.71
